# Laboratory results: ChEMBL document CHEMBL1124607, “Studies on antitumor agents. 8. Antitumor activities of O-alkyl derivatives of 2'-deoxy-5-(trifluoromethyl)uridine and 2'-deoxy-5-fluorouridine” (1989)
# Organism: Mus musculus
# Experiment: Antitumor activity against transplanted tumor sarcoma 180 expressed as effective dose.
# Format: functional
# How it was run: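 Male ICR mice, five weeks old, implanted s.c. in the axilla with 5×10^6 sarcoma 180 cells. Starting 24 h after implant, compounds were given orally once daily for 7 consecutive days as a suspension in 0.5% CMC with 0.1% Tween 80. Seven mice per dose. Tumors were excised and weighed on day 10, and inhibition was taken from treated/control tumor weight.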
row,Compound,ED50 [mg/kg/day]
1,O=c1[nH]c(=O)n([C@H]2C[C@H](OCc3ccc(Cl)cc3)[C@@H](CO)O2)cc1C(F)(F)F,< 10
2,Cc1cccc(COC[C@H]2O[C@@H](n3cc(C(F)(F)F)c(=O)[nH]c3=O)C[C@@H]2O)c1,28
3,O=C(c1ccccc1)n1c(=O)c(C(F)(F)F)cn([C@H]2C[C@H](OCc3ccccc3)[C@@H](CO)O2)c1=O,26
4,CCO[C@H]1C[C@H](n2cc(C(F)(F)F)c(=O)n(C(=O)c3ccccc3)c2=O)O[C@@H]1CO,37
5,O=c1nc(OCc2ccccc2)c(C(F)(F)F)cn1[C@H]1C[C@H](O)[C@@H](CO)O1,> 40
6,O=c1[nH]c(=O)n([C@H]2C[C@H](OCc3ccccc3)[C@@H](CO)O2)cc1F,12
7,CCOC[C@H]1O[C@@H](n2cc(F)c(=O)[nH]c2=O)C[C@@H]1O,39
8,O=c1[nH]c(=O)n([C@H]2C[C@H](O)[C@@H](CO)O2)cc1F [FLOXURIDINE],84
9,CCOC[C@H]1O[C@@H](n2cc(C(F)(F)F)c(=O)[nH]c2=O)C[C@@H]1O,14
10,CCOC[C@H]1O[C@@H](n2cc(C(F)(F)F)c(=O)[nH]c2=O)C[C@@H]1OCC,25
11,O=c1[nH]c(=O)n([C@H]2C[C@H](OCc3ccccc3)[C@@H](COCc3ccccc3)O2)cc1C(F)(F)F,> 40
12,O=c1[nH]c(=O)n([C@H]2C[C@H](O)[C@@H](COCc3ccccc3)O2)cc1F,16
13,Cc1cccc(CO[C@H]2C[C@H](n3cc(C(F)(F)F)c(=O)[nH]c3=O)O[C@@H]2CO)c1,36
14,O=c1c(C(F)(F)F)cn([C@H]2C[C@H](O)[C@@H](CO)O2)c(=O)n1Cc1ccccc1,> 40
15,Cc1ccccc1CO[C@H]1C[C@H](n2cc(C(F)(F)F)c(=O)[nH]c2=O)O[C@@H]1CO,40
16,COc1ccc(COC[C@H]2O[C@@H](n3cc(C(F)(F)F)c(=O)[nH]c3=O)C[C@@H]2O)cc1,> 40
17,O=C(c1ccccc1)n1c(=O)c(C(F)(F)F)cn([C@H]2C[C@H](O)[C@@H](COCc3ccccc3)O2)c1=O,26
18,O=c1[nH]c(=O)n([C@H]2C[C@H](O)[C@@H](COCc3ccccc3)O2)cc1C(F)(F)F,15
19,CCO[C@H]1C[C@H](n2cc(F)c(=O)[nH]c2=O)O[C@@H]1CO,> 40
20,COc1ccc(CO[C@H]2C[C@H](n3cc(C(F)(F)F)c(=O)[nH]c3=O)O[C@@H]2CO)cc1,> 40
21,CCOC[C@H]1O[C@@H](n2cc(C(F)(F)F)c(=O)n(C(=O)c3ccccc3)c2=O)C[C@@H]1O,23
22,O=c1[nH]c(=O)n([C@H]2C[C@H](O)[C@@H](COCc3ccc(Cl)cc3)O2)cc1C(F)(F)F,14
23,O=c1[nH]c(=O)n([C@H]2C[C@H](OCc3ccccc3)[C@@H](CO)O2)cc1C(F)(F)F,13
24,CCO[C@H]1C[C@H](n2cc(C(F)(F)F)c(=O)[nH]c2=O)O[C@@H]1CO,15
25,O=c1[nH]c(=O)n([C@H]2C[C@H](O)[C@@H](CO)O2)cc1C(F)(F)F [TRIFLURIDINE],63
26,Cc1ccccc1COC[C@H]1O[C@@H](n2cc(C(F)(F)F)c(=O)[nH]c2=O)C[C@@H]1O,> 40
